Screening data as filed in PubChem.
KDM4C inh = inhibitors of human demethylase GASC-1 KDM4C; Q9H3R0; GST-KDM4C 2-372, H3K9me3 peptide, LANCE TR-FRET; inhibition, % at 12.5 µM; hit rate 0.15% among 96,000; AID 720574;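 active = mean replicate inhibition above about 25%, with at least 55% of replicates also reaching it, limit read from the data, passing the limit was not always enough; inconclusive = only one of those two conditions met; inactive = neither condition met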
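System: N-terminal GST-fused human GASC-1 (KDM4C) fragment, residues 2-372; amount: enzyme final amount 10 nM; incubation: reaction 30 min RT, detection step 1 h RT; medium: HEPES buffer, pH 7.5, plus ascorbate; technique: LANCE TR-FRET, Eu antibody, ULight-streptavidin, EDTA, ex 340 nm, em 618/671 nm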
IDH1 R132H inh = IDH1 R132H (human) inhibition; AID 624101; IDH1 R132H reductase, diaphorase/resazurin fluorescence, 60 min; inhibition, % at 10 µM; O75874; hit rate 0.18% among 70,000; in the data active = inhibition above about 34%; inconclusive = no clear call, values can overlap the other calls; inactive = below about 11%
Target sequence (O75874 whole entry R132H): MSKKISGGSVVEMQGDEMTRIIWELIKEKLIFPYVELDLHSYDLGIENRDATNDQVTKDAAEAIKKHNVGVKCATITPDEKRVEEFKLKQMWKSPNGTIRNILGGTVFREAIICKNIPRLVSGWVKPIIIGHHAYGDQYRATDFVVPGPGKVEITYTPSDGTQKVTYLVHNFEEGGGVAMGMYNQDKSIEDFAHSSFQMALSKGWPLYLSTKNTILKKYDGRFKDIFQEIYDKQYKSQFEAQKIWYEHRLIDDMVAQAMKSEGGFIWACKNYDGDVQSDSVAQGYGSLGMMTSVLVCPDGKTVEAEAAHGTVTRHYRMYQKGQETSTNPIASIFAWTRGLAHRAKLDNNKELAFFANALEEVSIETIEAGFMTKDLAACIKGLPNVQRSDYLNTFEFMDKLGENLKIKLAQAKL
Tcruzi prolif = inhibitors of T. cruzi proliferation; AID 624255; hit rate 5.9% among 77,000; T. cruzi beta-gal in NIH3T3, GalScreen luminescence, 90 h; inhibition, % at 8.34 µM;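 active = mean inhibition above about 93%, with at least 55% of replicates each passing it, limit read from the data, passing the limit was not always enough; inconclusive = only one of those two conditions holds; inactive = neither condition holds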
Pf Dd2 inh = P. falciparum Dd2 growth inhibition; activity change, % at 10 µM; hit rate 2.3% among 94,000; SYBR Green, 72 h; hits give low values; in the data active = activity change below about -80%; inconclusive = no clear call, values can overlap the other calls
A number is an active result; . = inactive; ? = inconclusive; / = not tested or not shown; ! = a repeat was not active. Sampled rows, rich in hits. Any-hit rate of the full collection: about 5.8%.

SMILES	KDM4C inh	IDH1 R132H inh	Tcruzi prolif	Pf Dd2 inh
COc1ccc2c3c([nH]c2c1)[C@H](CO)N(Cc1cccc(F)c1)CC31CN(CC2CC2)C1	.	/	/	-85
COc1ccc(NC(=O)Nc2cccc3c2O[C@H](CN(C)C(=O)Nc2ccc(F)cc2)[C@@H](C)CN([C@H](C)CO)C3=O)cc1	.	.	/	.
C[C@@H]1CCCCO[C@@H](CN(C)C(=O)Nc2ccc(F)cc2)[C@@H](C)CN([C@H](C)CO)C(=O)c2cc(NC(=O)Nc3ccc4c(c3)OCO4)ccc2O1	.	.	.	.
CO[C@H]1CN(C)C(=O)c2cc(NC(=O)c3cc(C)on3)ccc2OC[C@@H](C)N(CC2CC2)C[C@H]1C	.	.	.	.
C[C@@H]1CN([C@@H](C)CO)C(=O)Cc2cc(NC(=O)CCN3CCOCC3)ccc2O[C@H]1CN(C)C(=O)Nc1ccccc1	.	.	.	.
CN(C)c1ccc2c(c1)[C@@H]1C[C@H](CC(=O)NCc3ccccc3)O[C@@H](CO)[C@@H]1O2	46.7	.	.	.
COC(=O)CCCCCCC(=O)N/N=C/c1cc(O)ccc1O	/	53	/	/
C[C@@H]1CN([C@H](C)CO)C(=O)c2cc(NC(=O)CCCCCC(=O)Nc3ccccc3N)ccc2O[C@@H](C)CCCCO[C@H]1CN(C)Cc1ccc(Cl)c(Cl)c1	.	.	/	-91
CC(C)C#Cc1ccc2c(c1)O[C@@H](CN(C)C)[C@@H](C)CN([C@H](C)CO)S2(=O)=O	60.3	74.5	/	.
COc1ccc2c3c(n(C)c2c1)[C@H](CO)NCC31CCN(Cc2ccc(F)cc2)CC1	/	/	/	-83
COc1ccc2c3c(n(C)c2c1)[C@@H](CO)N(C(=O)C1CCCC1)CC31CN(C(=O)Nc2cccc(F)c2)C1	.	/	/	-88.2
CCC(=O)N[C@H]1C=C[C@H](CC(=O)NCC2CCCCC2)O[C@@H]1CO	.	.	.	-87.8
CN1CCN(C(=O)C[C@H]2CC[C@@H]3[C@H](COC[C@H](O)CN3C(=O)C3CCCC3)O2)CC1	.	/	.	.
COc1ccc(CN(C)C[C@H]2OCCCC[C@H](C)Oc3ccc(NC(=O)Nc4ccc(F)cc4)cc3C(=O)N([C@H](C)CO)C[C@H]2C)cc1	.	.	.	-81
N#Cc1ccc(-c2ccc(C3[C@@H]4CN(C(=O)Nc5ccc(C(F)(F)F)cc5)C[C@H]3N4)cc2)cc1 (stereo partly specified)	.	/	/	?
COc1ccc2c3c(n(C)c2c1)[C@@H](CO)N(Cc1ccccc1)CC31CN(S(=O)(=O)c2ccc(C)cc2)C1	/	/	/	.
COc1ccc(NC(=O)Nc2ccc3c(c2)C(=O)N([C@@H](C)CO)C[C@@H](C)[C@@H](CN(C)S(=O)(=O)c2ccc(OC)cc2)OCCCC[C@H](C)O3)cc1	.	.	.	.
Cc1ccc(-c2csc3nnc(SCC(=O)N4CCOCC4)n23)cc1	/	.	/	/
COc1ccc2c3c([nH]c2c1)[C@@H](CO)N(Cc1cccc(F)c1)CC31CCN(CC2CC2)CC1	.	/	/	-80
C[C@@H]1CN([C@@H](C)CO)C(=O)c2cccc(NC(=O)C3CCCCC3)c2O[C@H]1CN(C)Cc1ccc(C(=O)Nc2ccccc2N)cc1	.	.	.	-87
C[C@H](CO)N1C[C@H](C)[C@@H](CN(C)Cc2ccc(C(=O)Nc3ccccc3N)cc2)Oc2ccc(NC(=O)Nc3ccc4c(c3)OCO4)cc2CC1=O	.	.	.	-83.4
COc1ccc(NC(=O)N(C)C[C@@H]2OCc3ccccc3-c3c(n(C)c4ccccc34)C(=O)N([C@@H](C)CO)C[C@@H]2C)c(OC)c1	.	.	.	-83
O=C(NCC[C@H]1CC[C@H](NS(=O)(=O)c2ccccc2F)[C@H](CO)O1)c1ccc(F)cc1	.	.	.	.
CO[C@@H](C(=O)N(C)C[C@H]1OCc2ccccc2-c2c(n(C)c3ccccc23)C(=O)N([C@H](C)CO)C[C@H]1C)c1ccccc1	.	.	.	.
COc1cccc(NC(=O)N[C@@H]2C=C[C@H](CC(=O)N3CCOCC3)O[C@@H]2CO)c1	.	/	/	.
SMILES	KDM4C inh	IDH1 R132H inh	Tcruzi prolif	Pf Dd2 inh
COc1ccc(NC(=O)Nc2cccc3c2O[C@H](CN(C)S(=O)(=O)c2ccc(C)cc2)[C@H](C)CN([C@@H](C)CO)C3=O)cc1	.	/	.	.
C[C@@H]1CN([C@H](C)CO)C(=O)c2cccc(NC(=O)C3CCCCC3)c2O[C@@H]1CN(C)Cc1ccc(C(=O)Nc2ccccc2N)cc1	.	.	.	-84
C[C@H](O)C#Cc1cnc2c(c1)C(=O)N([C@@H](C)CO)C[C@@H](C)[C@@H](CN(C)C(=O)Cc1ccncc1)O2	.	.	/	-95
CO[C@@H](CN(C)S(=O)(=O)c1ccc(F)cc1)[C@H](C)CN([C@H](C)CO)S(=O)(=O)c1cccc(Cl)c1	.	.	.	.
COc1ccc(S(=O)(=O)N(C)C[C@@H]2OCCCC[C@@H](C)Oc3ccc(NC(=O)Nc4ccc5c(c4)OCO5)cc3C(=O)N([C@H](C)CO)C[C@@H]2C)cc1	.	/	.	-84
C[C@H](CO)N1C[C@H](C)[C@H](CN(C)S(=O)(=O)c2ccc(Cl)cc2)OCCCC[C@H](C)Oc2ccc(NS(=O)(=O)c3ccc(F)cc3)cc2C1=O	.	.	.	.
COc1ccc2c3c([nH]c2c1)[C@H](CO)N(Cc1ccccc1F)CC31CN(C)C1	.	/	/	.
C[C@@H]1CN([C@H](C)CO)C(=O)c2cc(NC(=O)Nc3ccc(F)cc3)ccc2O[C@@H](C)CCCCO[C@H]1CN(C)C(=O)Nc1ccc(C(F)(F)F)cc1	.	.	.	.
COc1ccc(-c2ccc(C3[C@H]4CNC[C@@H]3N4C(=O)Nc3ccc(C(F)(F)F)cc3)cc2)cc1 (stereo partly specified)	.	/	/	-84!
C[C@@H]1CN([C@@H](C)CO)C(=O)Cc2cc(NC(=O)Nc3ccc4c(c3)OCO4)ccc2O[C@@H]1CN(C)CC1CC1	.	.	.	-88.2
CC(C)C#Cc1ccc2c(c1)O[C@@H](CN(C)C(=O)c1cccc(F)c1)[C@@H](C)CN([C@@H](C)CO)S2(=O)=O	.	.	.	.
Cc1noc(C)c1S(=O)(=O)N(C)C[C@@H]1OCc2ccccc2-c2c(n(C)c3ccccc23)C(=O)N([C@H](C)CO)C[C@@H]1C	.	.	.	-84
CCCN1C[C@H](C)[C@H](OC)CN(C)C(=O)c2cc(NC(=O)Nc3cccc(OC)c3)ccc2OC[C@@H]1C	.	.	.	/
C[C@@H]1CCCCO[C@H](CN(C)Cc2ccncc2)[C@H](C)CN([C@H](C)CO)C(=O)c2cc(NC(=O)c3ccncc3)ccc2O1	.	.	.	.
COCC(=O)N1CCC2(CC1)CN(Cc1ccccc1F)[C@H](CO)c1[nH]c3cc(OC)ccc3c12	.	/	/	-89
CCCNC(=O)C[C@H]1CC[C@H]2[C@@H](COC[C@@H](O)CN2C(=O)c2cc(Cl)cc(Cl)c2)O1	.	/	.	.
C[C@@H]1CN([C@H](C)CO)C(=O)c2cc(NC(=O)C3CCCCC3)ccc2O[C@@H](C)CCCCO[C@@H]1CN(C)S(=O)(=O)c1cccs1	.	/	.	-84
COc1ccc2c3c(n(C)c2c1)[C@H](CO)N(Cc1ccccc1)CC31CCN(S(=O)(=O)c2ccc(C)cc2)CC1	.	/	/	-84.3
COc1cccc(CN2CC3(CN(CC4CCOCC4)C3)c3c([nH]c4cc(OC)ccc34)[C@H]2CO)c1	.	/	/	-83
